Laboratory results taken from ChEMBL document CHEMBL1177884, “1,2-ethane bis-1-amino-4-benzamidine is active against several brain insult and seizure challenges through anti-NMDA mechanisms targeting the 3H-TCP binding site and antioxidant action” (Eur J Med Chem, 2010).
pIC50: −log10 of the molar value. Active and inactive are the calls of the source.

Assays:
[1] = Antioxidant activity assessed as inhibition of pyrogallol autooxidation; assay type: functional; design: concentration or dose not given beside the values; details: dose or concentration not given here
Summary of the method: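 Pyrogallol autooxidation followed at 420 nm in pH 7.4 TRIS saline (5 mM TRIS, 50 mM NaCl). Compound at 0.5 mM final, from a 50 mM DMSO stock; DMSO alone served as blank. Reaction started with 0.75 mM pyrogallol. Percent inhibition calculated from rates over the first 2 min. Mean of three separate determinations.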

Mus musculus [2] = assay: Neurotoxicity in Swiss mouse assessed as inability of animal to maintain on rotarod at 100 mg, ip after 30 mins by rotarod test; assay type: toxicity, organism-based; details: in vivo, 0.5 h
Summary of the method: (§1)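 Minimal acute neurotoxicity assessed by rotarod: mouse placed on a 1 inch knurled rod rotating at 6 rpm, at 15 min, 30 min, 1 h or 4 h after ip dosing in methylcellulose. Scored as the percentage of animals toxic, in bands (75–100%, 50–75%, 25–50%, 0–25%, none).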

Mus musculus [3] = assay: Anticonvulsant activity in Swiss mouse assessed as inhibition of maximal electroshock-induced seizures at 30 mg/kg, ip after 30 mins; assay type: functional, organism-based; design: dose 30 mg/kg
Summary of the method: (§2)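 Mice dosed ip with compound in methylcellulose at 30, 100 or 300 mg/kg. MES or subcutaneous pentylenetetrazol seizure tests run 30 min and 4 h after dosing, and occasionally at 15 min and 1 h.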

Mus musculus [4] = assay: Anticonvulsant activity in Swiss mouse assessed as inhibition of maximal electroshock-induced seizures at 30 mg/kg, ip after 4 hrs; assay type: functional, organism-based; design: dose 30 mg/kg; summary of the method: as §2
Mus musculus [5] = assay: Neurotoxicity in Swiss mouse assessed as inability of animal to maintain on rotarod at 300 mg, ip after 30 mins by rotarod test; assay type: toxicity, organism-based; details: in vivo, 0.5 h; summary of the method: as §1
Mus musculus [6] = assay: Neurotoxicity in Swiss mouse assessed as inability of animal to maintain on rotarod at 30 mg/kg, ip after 4 hrs by rotarod test; assay type: toxicity, organism-based; details: in vivo
Summary of the method: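 Minimal acute neurotoxicity assessed by rotarod: mouse placed on a 1 inch knurled rod rotating at 6 rpm, at 15 min, 30 min, 1 h or 4 h after ip dosing in methylcellulose.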

Mus musculus [7] = assay: Anticonvulsant activity in Swiss mouse assessed as inhibition of ScPTZ-induced seizures at 30 mg/kg, ip after 4 hrs; assay type: functional, organism-based; design: dose 30 mg/kg; summary of the method: as §2
Mus musculus [8] = assay: Anticonvulsant activity in Swiss mouse assessed as inhibition of ScPTZ-induced seizures at 100 mg/kg, ip after 4 hrs; assay type: functional, organism-based; design: dose 100 mg/kg
Summary of the method: (§3)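 Mice dosed ip with compound in methylcellulose at 30, 100 or 300 mg/kg. MES or subcutaneous pentylenetetrazol seizure tests run 30 min and 4 h after dosing, and occasionally at 15 min and 1 h. Activity scored as the percentage of animals protected, in bands (75–100%, 50–75%, 25–50%, 0–25%, none).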

Mus musculus [9] = assay: Neurotoxicity in Swiss mouse assessed as inability of animal to maintain on rotarod […], ip after 4 hr by rotarod test; assay type: toxicity, organism-based; details: in vivo; summary of the method: as §1
Mus musculus [10] = assay: Anticonvulsant activity in Swiss mouse assessed as inhibition of ScPTZ-induced seizures at 30 mg/kg, ip after 30 mins; assay type: functional, organism-based; design: dose 30 mg/kg; summary of the method: as §2
Mus musculus [11] = assay: Anticonvulsant activity in Swiss mouse assessed as inhibition of ScPTZ-induced seizures at 100 mg/kg, ip after 30 mins; assay type: functional, organism-based; design: dose 100 mg/kg; summary of the method: as §3
Mus musculus [12] = assay: Anticonvulsant activity in Swiss mouse assessed as inhibition of maximal electroshock-induced seizures at 100 mg/kg, ip after 4 hrs; assay type: functional, organism-based; design: dose 100 mg/kg; summary of the method: as §3
Mus musculus [13] = assay: Anticonvulsant activity in Swiss mouse assessed as inhibition of maximal electroshock-induced seizures at 100 mg/kg, ip after 30 mins; assay type: functional, organism-based; design: dose 100 mg/kg; summary of the method: as §3
Mus musculus [14] = assay: Neuroprotective activity against ibotenate-induced focal cerebral injury in Swiss mouse assessed as reduction in size of lesions in grey matter at 4 ug/kg, ip; assay type: functional; design: scale not given: the % may be the effect or the level left
Summary of the method: (§4)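 Swiss mouse pups anesthetized with isoflurane, then given 10 µg ibotenate by stereotaxic injection into the right frontoparietal area as two 1 µl boluses. Compound in DMSO given ip at 4 µg/kg; controls received DMSO ip. Brains fixed 5 days later. Lesion maximal diameter in white and cortical grey matter measured on cresyl-violet-stained serial coronal sections, 15 µm thick. ANOVA with Bonferroni test.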

Mus musculus [15] = assay: Anticonvulsant activity in Swiss mouse assessed as inhibition of ScPTZ-induced seizures at 100 mg/kg, ip after 1 hr; assay type: functional; design: scale not given: the % may be the effect or the level left; details: route intraperitoneal; summary of the method: as §3
Mus musculus [16] = assay: Anticonvulsant activity in Swiss mouse assessed as inhibition of ScPTZ-induced seizures at 100 mg/kg, ip after 15 mins; assay type: functional; design: scale not given: the % may be the effect or the level left; details: route intraperitoneal; summary of the method: as §3
Mus musculus [17] = assay: Toxicity in OF1 mouse assessed as rectal temperature at 30 mg/kg; assay type: organism-based; design: dose 30 mg/kg; details: in vivo
Summary of the method: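 Rectal temperature measured in mice given 30 mg/kg ip, 1 hr before testing.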

Mus musculus [18] = assay: Neurotoxicity in Swiss mouse assessed as inability of animal to maintain on rotarod […], ip after 4 hrs by rotarod test; assay type: toxicity, organism-based; details: in vivo; summary of the method: as §1
Mus musculus [19] = assay: Neurotoxicity in Swiss mouse assessed as inability of animal to maintain on rotarod […], ip after 15 mins by rotarod test; assay type: toxicity, organism-based; details: in vivo; summary of the method: as §1
Mus musculus [20] = assay: Anxiolytic activity against OF1 mouse assessed as increase in number of crossings of photocell activity meter at 30 mg/kg, ip administered 1 hr before testing measured for 3 mins; details: route intraperitoneal
Mus musculus [21] = assay: Anticonvulsant activity in Swiss mouse assessed as inhibition of ScPTZ-induced seizures at 300 mg/kg, ip after 4 hrs; assay type: functional, organism-based; design: dose 300 mg/kg; summary of the method: as §3
Mus musculus [22] = assay: Neurotoxicity in Swiss mouse assessed as inability of animal to maintain on rotarod […], ip after 1 hr by rotarod test; assay type: toxicity, organism-based; details: in vivo; summary of the method: as §1
Mus musculus [23] = assay: Anticonvulsant activity against magnesium deprivation mediated audiogenic seizure in OF1 mouse assessed as duration of cunvulsions at 6 mg/kg, ip; assay type: functional; details: route intraperitoneal
Mus musculus [24] = assay: Neuroprotective activity against ibotenate-induced focal cerebral injury in Swiss mouse assessed as reduction in size of lesions in white matter at 4 ug/kg, ip; assay type: functional; design: scale not given: the % may be the effect or the level left; summary of the method: as §4
Mus musculus [25] = assay: Anticonvulsant activity in Swiss mouse assessed as inhibition of ScPTZ-induced seizures at 300 mg/kg, ip after 30 mins; assay type: functional; design: scale not given: the % may be the effect or the level left; details: route intraperitoneal; summary of the method: as §3
Mus musculus [26] = assay: Anxiolytic activity against OF1 mouse assessed as increase in number of crossings of photocell activity meter at 10 mg/kg, ip administered 1 hr before testing measured for 3 mins; details: route intraperitoneal
Mus musculus [27] = assay: Anticonvulsant activity in Swiss mouse assessed as inhibition of maximal electroshock-induced seizures at 300 mg/kg, ip after 30 mins; assay type: functional, organism-based; design: dose 300 mg/kg; summary of the method: as §3
Mus musculus [28] = assay: Antinociceptive activity against thermal-stimulus induced pain reflex in OF1 mouse assessed as maximal possible effect at 60 mg/kg, ip after 45 mins by hot plate assay; details: route intraperitoneal
Mus musculus [29] = assay: Anticonvulsant activity against magnesium deprivation mediated audiogenic seizure in OF1 mouse assessed as duration of recovery at 6 mg/kg, ip; assay type: functional; details: route intraperitoneal
Mus musculus [30] = assay: Anxiolytic activity against OF1 mouse assessed as increase in number of crossings of photocell activity meter at 5 mg/kg, ip administered 1 hr before testing measured for 3 mins; details: route intraperitoneal
Mus musculus [31] = assay: Anticonvulsant activity in OF1 mouse assessed as protection against NMDA-induced seizures at 49 mg/kg,; assay type: functional
Summary of the method: (§5)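 Normally fed OF1 mice. Compound given ip 1 hr before ip NMDA (137 mg/kg). Protection scored as no seizures over 4 hours after NMDA and no death within 48 hours. […] At 49 mg/kg, the read-out was the NMDA seizure threshold.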

Mus musculus [32] = species on record: Mus musculus; assay: Anticonvulsant activity in OF1 mouse assessed as protection against NMDA-induced seizures; assay type: functional; summary of the method: as §5
Mus musculus [33] = assay: Antinociceptive activity against thermal-stimulus induced pain reflex in OF1 mouse assessed as maximal possible effect at 30 mg/kg, ip after 45 mins by hot plate assay; assay type: functional; details: route intraperitoneal
Summary of the method: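 OF1 mice given compound ip 45 min before testing, then placed on a hot plate at 55 ± 1 °C. Latency to a pain reflex (vocalization, paw lick, hindpaw flick or jump) recorded, with a 30 s cut-off. Latencies converted to % maximum possible effect. Mean ± SD, 6 treated vs 6 untreated mice per dose.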

Mus musculus [34] = assay: Anticonvulsant activity in Swiss mouse assessed as inhibition of maximal electroshock-induced seizures at 300 mg/kg, ip after 4 hrs; assay type: functional, organism-based; design: dose 300 mg/kg; summary of the method: as §3
Glutamate NMDA receptor = assay: Displacement of [3H]TCP from NMDA receptor in rat cerebral cortex
Mus musculus [35] = assay: Anticonvulsant activity against magnesium deprivation mediated audiogenic seizure in OF1 mouse assessed as duration of latency plus wide running period at 6 mg/kg, ip; assay type: functional; details: route intraperitoneal

Row | Structure (SMILES) | inhibition [1] [%] | Activity (Mus musculus [2]) [%] | Activity (Mus musculus [3]) | Activity (Mus musculus [4]) | Activity (Mus musculus [5]) [%] | Activity (Mus musculus [6]) | Activity (Mus musculus [7]) | Activity (Mus musculus [8]) | Activity (Mus musculus [9]) | Activity (Mus musculus [10]) | Activity (Mus musculus [11]) | Activity (Mus musculus [12]) | Activity (Mus musculus [13]) | Activity (Mus musculus [18]) | Activity (Mus musculus [19]) [%] | Activity (Mus musculus [21]) | Activity (Mus musculus [22]) [%] | Activity (Mus musculus [25]) [%] | Activity (Mus musculus [27]) | Activity (Mus musculus [34]) | further results
1 | N=C(N)c1ccc(N)cc1 | < 5 | – | – | – | – | – | – | – | – | – | – | – | – | – | – | – | – | – | – | – | –
2 | CCN(CCNc1ccc(C(=N)N)cc1)c1ccc(C(=N)N)cc1.Cl.Cl | 28.8 | 75 | inactive | inactive | 75 | Non-toxic | inactive | – | – | – | – | – | – | – | – | – | – | – | – | – | –
3 | CN(CCNc1ccc(C(=N)N)cc1)c1ccc(C(=N)N)cc1.Cl.Cl | 17.5 | 75 | inactive | inactive | 75 | Non-toxic | inactive | inactive | Non-toxic | inactive | inactive | inactive | inactive | – | – | – | – | – | – | – | –
4 | N=C(N)c1ccc(NCCNc2ccc(C(=N)N)cc2)cc1 | 36.3 | 25 | inactive | inactive | 75 | Non-toxic | inactive | inactive | Non-toxic | inactive | inactive | inactive | inactive | 25% | 50 | inactive | 75 | 75 | inactive | inactive | Activity (Mus musculus [14]): 49%; Activity (Mus musculus [15]): 75%; Activity (Mus musculus [16]): 75%; T (Mus musculus [17]): 35.7 °C; Activity (Mus musculus [20]): 13.3; Time (Mus musculus [23]): 1.4 s; Activity (Mus musculus [24]): 69%; Activity (Mus musculus [26]): 90.5; Activity (Mus musculus [28]): 70.33%; Time (Mus musculus [29]): 50.3 s; Activity (Mus musculus [30]): 103.3; Activity (Mus musculus [31]): >10%; ED50 (Mus musculus [32]): 6 mg/kg; Activity (Mus musculus [33]): 31.17%; pIC50 (Glutamate NMDA receptor): 5.85; Time (Mus musculus [35]): 4.75 s
5 | CN(CCN(C)c1ccc(C(=N)N)cc1)c1ccc(C(=N)N)cc1 | 51 | 25 | inactive | inactive | 75 | Non-toxic | inactive | inactive | Non-toxic | inactive | inactive | inactive | inactive | Non-toxic | 50 | inactive | 25 | 75 | inactive | inactive | –
